From ChEMBL document CHEMBL1126324, “Cardiotonic agents. 7. Prodrug derivatives of 4-ethyl-1,3-dihydro- 5-[4-(2-methyl-1H-imidazol-1-yl)benzoyl]-2H-imidazol-2-one” (J Med Chem, 1992)
Values after ≈ are worked out from the molar mass of the structure shown.

Legend:
[1] = Half life time was observed by 50% conversion to compound 1 at pH 1.5; type: ADME
How it was run: (§1)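 Aliquots taken at set intervals; prodrug, parent and internal standard quantified by reversed-phase HPLC with UV detection (alkyl phenyl column, 50 °C, phosphate/CH3CN gradient). t1/2 of drug consumed; mean of at least two determinations.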

[2] = Solubility was measured in pH 7.4 phosphate buffer; type: physicochemical
How it was run: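 Solubility in pH 7.4 phosphate buffer, quantified by HPLC.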

[3] = Half life time was observed by 50% conversion to compound 1 at pH 7.4; type: ADME; how it was run: as §1
[4] = Partition coefficient was determined in an octanol/ pH 7.4 phosphate buffer system.; type: physicochemical; settings: octanol/water
[5] = species on record: Mustela putorius furo; assay: Increased contractile force of ferret papillary muscle; type: functional, Muscle tissue
How it was run: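 Isolated ferret papillary muscle, 30-min preincubation with compound; value is the concentration (μM) giving a 20% increase in contractile force. Mean of at least two determinations, with and without 1 μM propranolol co-administration.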

[6] = species on record: Canis familiaris; assay: Half life time was observed by 50% conversion to compound 1 in dog plasma; type: ADME, Canis lupus familiaris; settings: in vitro
How it was run: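 Prodrug with internal standard diluted 1:100 from stock in 0.05 M NaH2PO4/0.1% H3PO4 into fasted canine plasma, held at 37 °C. Conversion to parent followed by HPLC; half-life of drug consumed.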

[7] = Inhibition of c-AMP phosphodiesterase

Row | SMILES | T1/2 [1] | solubility [2] | T1/2 [3] | Partition coefficient [4] | C20 [5] | T1/2 [6] | IC50 [7]
1 | CCc1nc(O)n(C(=O)C(C)C)c1C(=O)c1ccc(-n2ccnc2C)cc1 | 132 h | 10 µM (≈ 3.66 µg/mL) | 8 h | > 200 | 0.3 µM | 47 min | 
2 | CCc1nc(O)n(Cc2ccccc2)c1C(=O)c1ccc(-n2ccnc2C)cc1 |  |  |  |  | 13 µM |  | 
3 | CCc1nc(O)n(C(C)=O)c1C(=O)c1ccc(-n2ccnc2C)cc1 | 21 h | 40 µM (≈ 13.5 µg/mL) | 8 h | 26 | 0.2 µM | 30 min | 
4 | CCc1nc(O)n(C(=O)c2ccccc2)c1C(=O)c1ccc(-n2ccnc2C)cc1 | 263 h | 23 µM (≈ 9.21 µg/mL) | 25 h | 92 | 0.2 µM | 38 min | 157 µM
5 | CCc1nc(O)n(C(=O)Cc2ccccc2)c1C(=O)c1ccc(-n2ccnc2C)cc1 | 39 h | 25 µM (≈ 10.4 µg/mL) | 1.5 h |  | 0.2 µM |  | 
6 | CCC(=O)n1c(O)nc(CC)c1C(=O)c1ccc(-n2ccnc2C)cc1 | 17 h | 30 µM (≈ 10.6 µg/mL) | 6 h | 52 | 0.3 µM | 30 min | 
7 | CCc1[nH]c(O)nc1C(=O)c1ccc(-n2ccnc2C)cc1 |  | 44 µM (≈ 13 µg/mL) |  | 7 | 0.5 µM |  | 
